# Published values of several laboratories.
SMILES,target or system,test,system,setting,measurement,value
CC1(CC(F)(F)F)NC(=O)N(c2ccc(F)c(C(F)(F)F)c2)C1=O (centres unmarked),,metabolic stability,"human, liver microsomes",,microsomal CLint,< 7 µL/min/mg
CC(C)Cc1cn([C@H]2[C@H]([C@H](O)[C@H](O)CO)OC(C(=O)O)=C[C@@H]2O)nn1,,shake flask,aqueous buffer,"2 h, pH 7.4",logD,-0.54
Cc1[nH]c(C)c(S(=O)(=O)Nc2ccc(S(=O)(=O)F)c(Cl)c2)c1C(=O)N1CCC(F)(F)C1,,metabolic stability,"human, liver microsomes",,microsomal CLint,31.7 µL/min/mg
COc1ccc(NC(=O)N2CCCCN3[C@H](CN(C)C)[C@H](c4ccc(C#Cc5ccccc5)cc4)[C@@H]3C2)cc1,THP-1,"cell growth or viability, ATP luminescence",,72 h,CC50,2.87 µM
CC(C)CC(=O)OC[C@H]1O[C@@](C#N)(c2ccc3c(N)ncnn23)[C@H](O)[C@@H]1O,HEp-2,"cell growth or viability, CCK-8",,5 days,CC50,> 100 µM
N#C[C@@]1(n2ccc(N)nc2=O)O[C@H](CO)[C@@H](O)[C@H]1O,Calu-3,cell growth or viability,,,CC50,> 100 µM
CC/C(=C(\c1ccccc1)c1ccc(OCCN(C)C)cc1)c1ccccc1,MCF7,"cell growth or viability, resazurin",,72 h,IC50,18.2 µM
O=C1NC2(CCC2)C(=O)N1c1ccc(F)c(C(F)(F)F)c1,,metabolic stability,"human, liver microsomes",,microsomal CLint,11 µL/min/mg
CC(C)(C)[C@H](NC(=O)C(F)(F)F)C(=O)N1C[C@H]2[C@@H]([C@H]1C(=O)N[C@H](C#N)C[C@@H]1CCNC1=O)C2(C)C,Calu-3,cell growth or viability,,,CC50,> 100 µM
Cc1[nH]c(C)c(S(=O)(=O)Nc2ccc(S(F)(F)(F)(F)F)c(Cl)c2)c1C(=O)N1CCC(F)(F)C1,,metabolic stability,"rat, liver microsomes",,microsomal CLint,20.5 µL/min/mg
CC(C)CCC(=O)N[C@H]1[C@H]([C@H](O)[C@H](O)CO)OC(C(=O)O)=C[C@@H]1O,,shake flask,aqueous buffer,"2 h, pH 7.4",logD,-0.88
